# Results from ChEMBL document CHEMBL1122703, “Antihypertensives. N-1H-Pyrrol-1-yl-3-pyridazinamines” (J Med Chem, 1984).
# Experiments:
# Rattus norvegicus = assay: Oral dose which produces a 30 mmHg drop of systolic blood pressure (calculated on regression line); type: functional; conditions: Artery
# How it was run: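 Groups of three male conscious spontaneously hypertensive rats; compound suspended in aqueous 0.5% methocel and given by gavage at 2 mL/kg. Systolic pressure measured by indirect tail-cuff before and 2 and 4 h after dosing, following 20 min warming at 37 °C. The dose giving a 30 mmHg fall was read from the regression line of maximum fall against log dose.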
# Canis familiaris [1] = assay: Effect of compound (given intravenously) on systolic blood pressure in conscious renal hypertensive dogs at 0 h; type: functional, Canis lupus familiaris, Artery
# How it was run: (§1)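 Groups of four conscious mongrel renal hypertensive dogs; compound dissolved in distilled water and given intravenously at 0.5 mL/kg (1 mg/kg or 0.3 mg/kg in the time-course table). Systolic pressure and heart rate measured indirectly at the tail with a sensor and pressure cuff, at 0, 4, 6, 8, 10, 12 and 20 h. Values are mean ± SE of four animals.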
# Canis familiaris [2] = assay: Effect of compound (given intravenously) on systolic blood pressure in conscious renal hypertensive dogs at 12 h; type: functional, Canis lupus familiaris, Artery; how it was run: as §1
# Canis familiaris [3] = assay: Effect of compound (given intravenously) on systolic blood pressure in conscious renal hypertensive dogs at 20 h; type: functional, Canis lupus familiaris, Artery; how it was run: as §1
# Canis familiaris [4] = assay: Effect of compound (given intravenously) on systolic blood pressure in conscious renal hypertensive dogs at 4 h; type: functional, Canis lupus familiaris, Artery; how it was run: as §1
# Canis familiaris [5] = assay: Effect of compound (given intravenously) on systolic blood pressure in conscious renal hypertensive dogs at 6 h; type: functional, Canis lupus familiaris, Artery; how it was run: as §1
# Canis familiaris [6] = assay: Effect of compound (given intravenously) on systolic blood pressure in conscious renal hypertensive dogs at 8 h; type: functional, Canis lupus familiaris, Artery; how it was run: as §1
# Canis familiaris [7] = assay: Effect of compound (given intravenously) on heart rate in conscious renal hypertensive dogs at 0 h; type: functional, Canis lupus familiaris; how it was run: as §1
# Canis familiaris [8] = assay: Effect of compound (given intravenously) on heart rate in conscious renal hypertensive dogs at 10 h; type: functional, Canis lupus familiaris; how it was run: as §1
# Canis familiaris [9] = assay: Effect of compound (given intravenously) on heart rate in conscious renal hypertensive dogs at 12 h; type: functional, Canis lupus familiaris; how it was run: as §1
# Canis familiaris [10] = assay: Effect of compound (given intravenously) on heart rate in conscious renal hypertensive dogs at 20 h; type: functional, Canis lupus familiaris; how it was run: as §1
# Canis familiaris [11] = assay: Effect of compound (given intravenously) on heart rate in conscious renal hypertensive dogs at 4 h; type: functional, Canis lupus familiaris; how it was run: as §1
# Canis familiaris [12] = assay: Effect of compound (given intravenously) on systolic blood pressure in conscious renal hypertensive dogs at 10 h; type: functional, Canis lupus familiaris, Artery; how it was run: as §1
# [13] = Partition coefficient (logD7.4); conditions: octanol/water, pH 7.4
# Canis familiaris [14] = assay: Effect of compound (given intravenously) on heart rate in conscious renal hypertensive dogs 6 h; type: functional, Canis lupus familiaris; how it was run: as §1
# Canis familiaris [15] = assay: Effect of compound (given intravenously) on heart rate in conscious renal hypertensive dogs at 8 h; type: functional, Canis lupus familiaris; how it was run: as §1
structure (smiles),measurement,setting,value
Cc1ccc(C)n1Nc1nnc(N2CCC(O)CC2)c2ccccc12,ED30,Rattus norvegicus,~33 mg/kg
Cc1ccc(C)n1Nc1ccc(N2CCC(O)CC2)nn1,ED30,Rattus norvegicus,12.6 mg/kg
NNc1nncc2ccccc12 [HYDRALAZINE],Pressure,Canis familiaris [1],188 mmHg
same,Pressure,Canis familiaris [2],190 mmHg
same,Pressure,Canis familiaris [3],188 mmHg
same,Pressure,Canis familiaris [4],135 mmHg
same,Pressure,Canis familiaris [5],138 mmHg
same,Pressure,Canis familiaris [6],148 mmHg
same,Heart rate,Canis familiaris [7],78 beats min-1
same,Heart rate,Canis familiaris [8],125 beats min-1
same,Heart rate,Canis familiaris [9],118 beats min-1
same,Heart rate,Canis familiaris [10],115 beats min-1
same,Heart rate,Canis familiaris [11],128 beats min-1
same,Pressure,Canis familiaris [12],188 mmHg
Cc1ccc(C)n1Nc1nnc(N2CCOCC2)c2ccccc12,ED30,Rattus norvegicus,~91 mg/kg
Cc1c(Nn2c(C)ccc2C)nnc(N2CCOCC2)c1C,ED30,Rattus norvegicus,35 mg/kg
Cc1ccc(C)n1Nc1ccc(N(CCO)CC(C)O)nn1 (stereo not drawn),ED30,Rattus norvegicus,> 100 mg/kg
Cc1ccc(C)n1Nc1ccc(N(CCO)CCO)nn1,ED30,Rattus norvegicus,> 100 mg/kg
Cc1ccc(C)n1Nc1ccc(N(CC(C)O)CC(C)O)nn1 (stereo not drawn),ED30,Rattus norvegicus,~54 mg/kg
C=CCN(CC=C)c1ccc(Nn2c(C)ccc2C)nn1,ED30,Rattus norvegicus,11.4 mg/kg
Cc1ccc(C)n1Nc1ccc(N2CCN(C)CC2)nn1,ED30,Rattus norvegicus,~43 mg/kg
CC(=O)N(c1ccc(N2CCOCC2)nn1)n1c(C)ccc1C,ED30,Rattus norvegicus,11.8 mg/kg
same,logD,[13],1.64
Cc1ccc(C)n1Nc1ccc(N(C)C)nn1,ED30,Rattus norvegicus,~22 mg/kg
Cc1ccc(C)n1Nc1ccc(N2CCSCC2)nn1,ED30,Rattus norvegicus,~25 mg/kg
CCOCCN(CCOCC)c1ccc(Nn2c(C)ccc2C)nn1,ED30,Rattus norvegicus,2 mg/kg
CCN(CC)c1ccc(Nn2c(C)ccc2C)nn1,ED30,Rattus norvegicus,3.9 mg/kg
CN(c1ccc(N2CCOCC2)nn1)n1cccc1,ED30,Rattus norvegicus,16.5 mg/kg
Cc1ccc(C)n1N(C)c1ccc(N2CCOCC2)nn1,ED30,Rattus norvegicus,15.8 mg/kg
same,logD,[13],2.21
Cc1ccc(C)n1Nc1ccc(N2C(C)COCC2C)nn1 (stereo not drawn),ED30,Rattus norvegicus,18.5 mg/kg
Cc1ccc(C)n1Nc1ccc(N2CCNCC2)nn1,ED30,Rattus norvegicus,30 mg/kg
Cc1ccc(C)n1Nc1ccc(N(C)CC(C)O)nn1 (stereo not drawn),ED30,Rattus norvegicus,7.7 mg/kg
Cc1ccc(C)n1Nc1nnc(N2CCOCC2)c2c1CCCC2,ED30,Rattus norvegicus,~33 mg/kg
COCCN(CCOC)c1ccc(Nn2c(C)ccc2C)nn1,ED30,Rattus norvegicus,2.7 mg/kg
Cc1ccc(C)n1Nc1ccc(N2CCCC2)nn1,ED30,Rattus norvegicus,> 100 mg/kg
Cc1ccc(C)n1Nc1ccc(N2CCCCC2)nn1,ED30,Rattus norvegicus,10 mg/kg
c1ccn(Nc2ccc(N3CCOCC3)nn2)c1,ED30,Rattus norvegicus,> 100 mg/kg
COCCN(C)c1ccc(Nn2c(C)ccc2C)nn1,ED30,Rattus norvegicus,7 mg/kg
same,logD,[13],2.16
Cc1ccc(C)n1Nc1ccc(N2CCOCC2)nn1.Cl [MOPIDRALAZINE HYDROCHLORIDE],Pressure,Canis familiaris [1],190 mmHg
same,Pressure,Canis familiaris [2],165 mmHg
same,Pressure,Canis familiaris [3],187 mmHg
same,Pressure,Canis familiaris [4],168 mmHg
same,Heart rate,Canis familiaris [14],100 beats min-1
same,Pressure,Canis familiaris [5],150 mmHg
same,Pressure,Canis familiaris [6],140 mmHg
same,Heart rate,Canis familiaris [7],80 beats min-1
same,Heart rate,Canis familiaris [8],107 beats min-1
same,Heart rate,Canis familiaris [9],105 beats min-1
same,Heart rate,Canis familiaris [10],105 beats min-1
same,Heart rate,Canis familiaris [11],92 beats min-1
same,Heart rate,Canis familiaris [15],110 beats min-1
same,ED30,Rattus norvegicus,3.9 mg/kg
same,Pressure,Canis familiaris [12],147 mmHg
CCc1ccc(CC)n1Nc1ccc(N2CCOCC2)nn1,ED30,Rattus norvegicus,15.4 mg/kg
same,logD,[13],2.71
Cc1cc(N2CCOCC2)nnc1Nn1c(C)ccc1C,ED30,Rattus norvegicus,~26 mg/kg
